In article PMC7571425 (Antiviral Research, 2020):
Like-named read-outs stand apart in the source and are kept apart here.

Key:
[1] = Cytotoxicity in mock-infected Vero E6 cells; type: cell-based; conditions: African green monkey
SARS-CoV-2 [2] = assay: Image-based; type: cell-based, SARS-CoV-2 (hCoV/Korea/KCDC-03/2020); conditions: Severe acute respiratory syndrome coronavirus 2, 48 h, MOI 2.5, 48 h post-infection
SARS-CoV-2 [3] = type: cell-based; conditions: for reduction in SARS-CoV-2 titers: 33 μM
Cell viability assay [4] = type: cell-based; conditions: human
Method in brief: (§1)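 Cardiomyocytes were differentiated from H9 hESCs or CMC-hiPSC-011 hiPSCs (CHIR99021, then Wnt inhibitor C59; lactate selection days 10–15). They were exposed to graded drug concentrations (DMSO stocks) for 24 h or 48 h. Viability was read by MTS, absorbance 490 nm. CC50 came from four-parameter nonlinear regression. Mean ± SD of at least two independent experiments in triplicate.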

hPSC-CMs = assay: Electrophysiological characterization of hPSC-CMs; type: cell-based, human; conditions: for repolarization: dofetilide 10 nM, E4031 30 nM
SARS-CoV-2 [5] = assay: CPE-based antiviral assay in Vero E6 cells; type: cell-based, SARS-CoV-2 (hCoV/Korea/KCDC-03/2020)
hERG currents = hERG currents (Homo sapiens, UniProt Q12809); assay: cell-based
hERG currents, sequence (Q12809 whole entry): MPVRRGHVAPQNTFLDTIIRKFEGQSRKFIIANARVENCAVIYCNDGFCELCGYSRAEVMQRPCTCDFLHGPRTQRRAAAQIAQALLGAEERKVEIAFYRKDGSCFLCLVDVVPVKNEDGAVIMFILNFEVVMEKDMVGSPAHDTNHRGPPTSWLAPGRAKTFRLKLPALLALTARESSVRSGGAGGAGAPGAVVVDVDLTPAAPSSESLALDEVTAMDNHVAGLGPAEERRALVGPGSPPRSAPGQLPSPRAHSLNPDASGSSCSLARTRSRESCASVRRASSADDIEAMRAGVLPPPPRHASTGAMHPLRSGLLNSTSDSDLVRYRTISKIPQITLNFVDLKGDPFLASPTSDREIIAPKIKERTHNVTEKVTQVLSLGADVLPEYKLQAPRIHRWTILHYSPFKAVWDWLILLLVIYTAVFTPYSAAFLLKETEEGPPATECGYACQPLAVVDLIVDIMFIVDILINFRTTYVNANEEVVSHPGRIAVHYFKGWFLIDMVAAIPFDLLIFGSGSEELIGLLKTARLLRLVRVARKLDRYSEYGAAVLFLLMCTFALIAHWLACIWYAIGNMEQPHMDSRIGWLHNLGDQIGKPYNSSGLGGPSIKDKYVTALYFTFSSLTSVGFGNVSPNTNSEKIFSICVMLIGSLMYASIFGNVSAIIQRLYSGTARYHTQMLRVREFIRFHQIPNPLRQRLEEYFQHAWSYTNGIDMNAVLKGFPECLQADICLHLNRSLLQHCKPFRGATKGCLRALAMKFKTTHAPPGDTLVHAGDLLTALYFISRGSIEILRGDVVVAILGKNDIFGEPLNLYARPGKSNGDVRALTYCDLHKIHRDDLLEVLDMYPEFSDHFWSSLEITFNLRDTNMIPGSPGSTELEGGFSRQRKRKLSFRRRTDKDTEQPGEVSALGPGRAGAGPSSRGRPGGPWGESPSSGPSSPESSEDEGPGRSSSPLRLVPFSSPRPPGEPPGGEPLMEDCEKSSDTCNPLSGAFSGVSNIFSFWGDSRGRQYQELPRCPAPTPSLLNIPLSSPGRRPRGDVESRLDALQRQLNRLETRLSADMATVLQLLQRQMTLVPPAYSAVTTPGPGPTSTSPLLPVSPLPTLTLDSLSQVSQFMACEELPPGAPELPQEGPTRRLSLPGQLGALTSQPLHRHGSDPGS

Cell viability assay [6] = type: cell-based; conditions: human; remark: listed apart in the source
Method in brief: as §1

SARS-CoV-2 [7] = assay: RT-qPCR of intracellular SARS-CoV-2 RNA in hPSC-CMs; type: cell-based; conditions: 0.3 μM and 1 μM
[8] = hESC-CMs (human embryonic stem cell-derived cardiomyocytes)

CCN(CC)CCCC(C)Nc1ccnc2cc(Cl)ccc12 (centres unmarked) [Chloroquine]
Na+ peak amplitude and T-wave (hiPSC-CMs; 30 min exposure): pronounced reduction of Na^+ peak amplitude and T-wave flattening
field potential duration (FPD) (hiPSC-CMs; 30 min exposure): increased the field potential duration (FPD) of hiPSC-CMs in a dose-dependent manner
CC50 at 72 h [1]: > 100 µM
EC50 (SARS-CoV-2 [2]; hESC-CMs): 27.9 µM
EC90 (SARS-CoV-2 [2]; hESC-CMs): > 84.9 µM
EC50 (SARS-CoV-2 [2]; hiPSC-CMs): 12.1 µM
EC90 (SARS-CoV-2 [2]; hiPSC-CMs): 24.1 µM
infectious viral particle production (SARS-CoV-2 [3]; hESC-CMs and hiPSC-CMs, highest tested concentration): complete suppression
reduction in SARS-CoV-2 titers (SARS-CoV-2 [3]; hESC-CMs): 2.3 log10 PFU/ml
effect on viral titers (SARS-CoV-2 [3]; hPSC-CMs, 11 μM): did not affect
reduction in SARS-CoV-2 titers (SARS-CoV-2 [3]; hiPSC-CMs): 0.3 log10 PFU/ml
CC50 at 48 h (Cell viability assay [4]; [8]): 84.9 µM

Cc1cccc(CCN2CCC(C(=O)c3ccc(NS(C)(=O)=O)cc3)CC2)n1 [E4031]
repolarization (hPSC-CMs): significantly delayed

NC(=O)c1nc(F)c[nH]c1=O [Favipiravir (T-705), favipiravir]
in vitro antiviral activity against SARS-CoV-2 (SARS-CoV-2 [5]): no apparent in vitro antiviral activity

CCN(CCO)CCCC(C)Nc1ccnc2cc(Cl)ccc12 (centres unmarked) [Hydroxychloroquine, hydroxychloroquine]
CC50 at 72 h [1]: 76.1 µM

CCC(CC)COC(=O)[C@H](C)N[P@](=O)(OC[C@H]1O[C@@](C#N)(c2ccc3c(N)ncnn23)[C@H](O)[C@@H]1O)Oc1ccccc1 [Remdesivir]
selectivity index (SI) (SARS-CoV-2 [5]; CC50/EC50): > 50
concentration that reduced Na+ peak amplitudes and spontaneous beating rates, followed by complete cessation of spontaneous beating (hiPSC-CMs; 30 min exposure): ≥ 30 µM
field potential duration (FPD) (hiPSC-CMs; 30 min exposure): dose-dependent prolongations of FPD
Early afterdepolarizations (EADs) and delayed afterdepolarizations (DADs) (hiPSC-CMs; data not shown): not detected
IC50 (hERG currents): > 100 µM
CC50 at 72 h [1]: > 100 µM
EC50 (SARS-CoV-2 [2]; hESC-CMs): 0.6 µM
EC90 (SARS-CoV-2 [2]; hESC-CMs): 1.3 µM
EC50 (SARS-CoV-2 [2]; hiPSC-CMs): 0.2 µM
EC90 (SARS-CoV-2 [2]; hiPSC-CMs): 0.33 µM
viral particle production (SARS-CoV-2 [3]; hESC-CMs and hiPSC-CMs, 0.3 μM and 1 μM remdesivir): Complete suppression
reduction of viral titer (SARS-CoV-2 [3]; hPSC-CMs, 0.1 μM): minimal reduction
CC50 at 24 h (Cell viability assay [6]): 39.4 µM
CC50 at 48 h (Cell viability assay [6]): 15.6 µM
CC50 at 24 h (Cell viability assay [4]; [8]): 17.7 µM
CC50 at 48 h (Cell viability assay [4]; [8]): 10.2 µM
CC50 (Cell viability assay [4]; hPSC-CMs (hESC-CMs and hiPSC-CMs)): 10.2 to 39.4 µM
intracellular viral mRNA synthesis (SARS-CoV-2 [7]): complete inhibition

CN(CCOc1ccc(NS(C)(=O)=O)cc1)CCc1ccc(NS(C)(=O)=O)cc1 [dofetilide]
repolarization (hPSC-CMs): significantly delayed

CC(C)NCC(O)c1ccc(O)c(O)c1 (centres unmarked) [isoprenaline]
rate of AP (hPSC-CMs; 100 nM): substantially increased
